Tb hexokinase: blocks Trypanosoma brucei hexokinase 1 activity. recombinant TbHK1, G6PDH-coupled NADH A340. inhibition, % at 10 µM. 220,000 tested, 0.11% active;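 active = inhibition of 50% or more in the single-dose primary screen; inactive = inhibition below 50%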
Runt-CBFb FRET: inhibitors of human RUNX1 Runt domain binding to CBFb | AID 1496 | inhibition, % at 20 µM | 220,000 tested, 0.46% active | Q01196+Q13951 | Cerulean-Runt/Venus-CBFb FRET ratio 530/480, 1 h;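 active = inhibition over about 50% at 20 µM in the single-dose screen, limit read from the data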;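 note: 0% = DMSO wells and 100% = excess unlabeled CBFb competitor control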
Target sequence (Q01196 whole entry, looked up, the tested form may be a part): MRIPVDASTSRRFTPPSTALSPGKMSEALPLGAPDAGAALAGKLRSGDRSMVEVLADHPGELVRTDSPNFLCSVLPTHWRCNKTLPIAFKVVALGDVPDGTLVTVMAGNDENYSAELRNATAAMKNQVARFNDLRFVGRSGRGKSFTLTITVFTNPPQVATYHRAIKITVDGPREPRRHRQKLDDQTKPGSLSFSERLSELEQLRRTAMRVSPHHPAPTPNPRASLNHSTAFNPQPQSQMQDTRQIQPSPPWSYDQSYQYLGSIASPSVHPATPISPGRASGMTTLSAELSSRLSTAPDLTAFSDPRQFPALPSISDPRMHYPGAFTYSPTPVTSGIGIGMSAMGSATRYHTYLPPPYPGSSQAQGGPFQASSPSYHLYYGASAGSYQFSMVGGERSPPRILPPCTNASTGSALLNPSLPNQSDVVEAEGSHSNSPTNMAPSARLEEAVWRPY
Target sequence (Q13951 whole entry, looked up, the tested form may be a part): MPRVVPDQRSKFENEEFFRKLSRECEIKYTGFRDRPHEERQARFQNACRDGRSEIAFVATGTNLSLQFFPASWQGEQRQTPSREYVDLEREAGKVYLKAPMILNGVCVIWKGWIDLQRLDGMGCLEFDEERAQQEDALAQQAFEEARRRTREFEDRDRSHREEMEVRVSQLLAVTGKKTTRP
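Buffer or medium: Tris pH 7.5 buffer with BSA. Assay system: Cerulean-labeled Runt domain protein. Amount: each fluorescent fusion protein 100 nM. Read-out basis: loss of energy transfer signal. Incubation: 1 h compound exposure, room temperature. Probe or stimulus: Venus-CBFb binding partner, 100 nM. Detection: FRET, excitation 422 nm, emission at 530 and 480 nm.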
RanGTP-Impb inh: disruptors of Ran-importin-beta complex formation – biochemical, FRET, CFP-Ran, YFP-importin-beta, homogeneous, primary screen | cell-free CFP-Ran/YFP-importin-beta FRET ratio | inhibition, % (no concentration beside the values) | 300,000 tested, 1.1% active;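 active = more than half of the replicate wells show a fall in the fluorescence ratio signal beyond about 16%, limit read from the data, passing the limit was not always enough; inconclusive = exactly half of the replicate wells pass the set limit; inactive = fewer than half of replicates pass the limit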;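 note: 0% = DMSO wells and 100% = Ran loaded with GDP instead of GTP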
Runt-SMMHC FRET: Runt domain-CBFb-SMMHC interaction inhibition; Cerulean-Runt/Venus-CBFb-SMMHC FRET ratio 530/480, 1 h; inhibition, % at 20 µM; 220,000 tested, 0.74% active; AID 1434;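 active = mean inhibition across duplicate retests at 20 µM reaching about 50%, limit read from the data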;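 note: 0% = DMSO wells and 100% = wells with excess untagged CBFb-SMMHC; inhibitors lower the FRET ratio by blocking Runt binding to CBFb-SMMHC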
Hck-Nef inh: human Hck-Nef kinase inhibition. inhibition, % at 20 µM. P08631. Recombinant Hck-YEEI plus Nef, Z-Lyte FRET kinase assay. 220,000 tested, 0.68% active;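 active = Hck-Nef kinase inhibition above about 50%, limit read from the data; inactive = inhibition below that limit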;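 note: 0% = DMSO with Hck plus Nef and 100% = Hck alone without Nef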
Active calls of the source: *; ? = inconclusive; · = no result given. In the library only some 1.9% were active in any assay of this set; here they are far more common.

SMILES	Tb hexokinase	Runt-CBFb FRET	RanGTP-Impb inh	Runt-SMMHC FRET	Hck-Nef inh
CCN(CC)S(=O)(=O)c1cccc(NC(=O)CSc2nnc(N)s2)c1	4	0	30*	-2	8
CCc1ccc(N2CC(C(=O)Nc3ccc4c(c3)OCCO4)CC2=O)cc1 (centres undefined)	·	·	4	·	·
Cc1ccc(C2(C)NC(=O)N(CC(=O)Nc3cc(S(=O)(=O)N(C)C)ccc3C)C2=O)cc1 (centres undefined)	·	·	6	·	·
COc1cccc(/C(O)=C2/C(=O)C(=O)N(CCN(C)C)C2c2ccccn2)c1 (centres undefined)	-16	-1	?	-2	0
Cc1ccc(S(=O)(=O)N2CCN(C(=O)COC(=O)CNC(=O)c3ccc(Cl)cc3Cl)CC2)cc1	·	·	-2	·	·
COC(=O)c1cccc(/C=N/NC(N)=S)c1O	-19	39	42*	84*	-79
C=CCn1c(SCC(=O)NC2CC2)nnc1-c1ccccn1	·	·	1	·	·
O=C(NCc1ccccc1)C(c1ccc(Cl)cc1)N(C(=O)c1csnn1)C1CC1 (centres undefined)	·	·	-3	·	·
O=C(NCc1ccco1)c1cnn2c1NC(c1ccccc1)CC2C(F)(F)F (centres undefined)	-6	-2	-5	-7	1
CCCC(=O)N(c1ccc(OCC)cc1)S(=O)(=O)c1ccc2c3c(cccc13)C(=O)N2C	·	·	2	·	·
CN=C(Nc1cc(C)nn1CCC#N)c1ccc(F)cc1	-1	-1	2	-4	-1
Cc1ccc(C(=O)NC2CC3CCCC(C2)N3C(=O)NC2CCCCC2)cc1 (centres undefined)	-3	-4	3	4	2
N#CC1=C(N)SC(N)=C(C#N)C1Cc1ccccc1	-3	22	62*	49	1
COc1ccc(C(=O)NNC2=CC(=O)CC(C)(C)C2)cc1OC	-8	4	26*	2	7
CN(C)CCCNC(NC(=O)/C=C/c1ccccc1)C(Cl)(Cl)Cl (centres undefined)	-1	0	3	4	14
CC(CCC(=O)O)C1CCC2C3C(O)CC4CC(O)CCC4(C)C3CC(O)C12C (centres undefined)	·	·	-2	·	·
Nc1c(C(=O)NCC2CCCO2)sc2nc3c(c(-c4ccco4)c12)CC/C3=C\c1ccco1 (centres undefined)	-14	29	·	-3	88*
O=C(Nc1ccccn1)c1ccc2ccccc2c1O	·	·	-2	·	·
CN1CCc2c(sc3c2C(=O)NC(c2cn(Cc4ccccc4)c4ccccc24)N3)C1 (centres undefined)	-8	63*	60*	70*	14
Cc1cccc(NC(=O)c2cc(S(=O)(=O)N3CCCC3)cn2C)c1	·	·	0	·	·
O=c1c(/C=C(\O)c2ccccc2)nc2ccccc2n1-c1ccccc1	-17	-101	72*	-66	-2
CCc1nnc(NC(=O)CSc2nnc(-c3ccccc3O)n2CC)s1	10	0	5	-1	-2
CCOC(=O)C1(Cc2cccc(OC)c2)CCN(Cc2cnc(C)s2)CC1	3	2	45*	-1	-1
Cc1ccc2nc(Nc3ccc4[nH]c(=O)[nH]c4c3)c(-n3nc(C)cc3C)nc2c1	-4	-12	40*	-15	2
CCCc1cc(=O)n2[nH]c(C)nc2n1	38	1	23*	-4	4
SMILES	Tb hexokinase	Runt-CBFb FRET	RanGTP-Impb inh	Runt-SMMHC FRET	Hck-Nef inh
O=C1NC(=S)N/C1=C/c1ccc2ccccc2c1	·	·	26*	·	·
O=C(NC1CCCC1)c1ccc(CS(=O)(=O)c2ccc(Br)cc2)o1	-3	0	-2	1	0
Cc1ccc(NC(=O)C2C3CCC(O3)C2C(=O)O)cc1Cl (centres undefined)	·	·	-4	·	·
N=c1c(S(=O)(=O)c2ccccc2)cc2c(=O)n3ccccc3nc2n1CC1CCCO1 (centres undefined)	-12	105*	·	61*	15
CCC(C)(C)n1nnnc1C(c1cc2cc3c(cc2[nH]c1=O)OCO3)N1CCN(C)CC1 (centres undefined)	20	40	3	66*	4
O=c1c2ccccc2n(CC(O)CN2CCOCC2)c2ccccc12 (centres undefined)	·	·	79*	·	·
CC(OC(=O)c1cc2c(ccc3ccccc32)oc1=O)c1nc2ccccc2s1 (centres undefined)	-1	39	49*	93*	5
O=c1[nH]c(N/N=C\c2ccc(F)cc2)nc2ccccc12	-20	16	38*	19	24
CCOC(=O)N1CCC(NS(=O)(=O)c2cc(C(=O)OC)n(C)c2)CC1	·	·	1	·	·
O=[N+]([O-])c1cccc(-c2csc(N/N=C/c3cccc(O)c3)n2)c1	-9	-2	-3	-2	13
Cc1ccc2nc3c(cc(C#N)c(=O)n3-c3nccs3)c(=O)n2c1	-6	12	191*	65*	185*
O=C(NCCc1ccccc1F)C1CCCN(c2nc3ccccc3s2)C1 (centres undefined)	·	·	-3	·	·
C=CCOC(=O)C(C#N)c1nc2ccccc2nc1N1CCN(Cc2ccccc2)CC1 (centres undefined)	-4	0	·	68*	-3
COc1ccc(C2C(C#N)=C(N)N(c3ccccc3C#N)C3=C2C(=O)CCC3)cc1CN1CCCC1 (centres undefined)	-12	-1	-2	2	5
O=C(NCc1ccco1)c1cnn2c1NC(c1ccc(Br)cc1)CC2C(F)(F)F (centres undefined)	-14	0	25*	7	1
CCOC(=O)C1=CN(C)C=C(C(=O)OCC)C1c1ccsc1	-11	122*	53*	99*	47
CCOC(=O)/C(C#N)=C\C=C1C=CN(C)C=C1	1	·	51*	-86	-2
CCc1ccc(C2=NN(S(C)(=O)=O)C(c3cccs3)C2)cc1 (centres undefined)	-7	0	1	-1	-20
CC(=O)c1cc(CN2CCC(n3nccc3NC(=O)c3ccccc3)CC2)cs1	·	·	2	·	·
O=C(c1ccco1)N1CCN(CC(=O)N2CCCc3c2c(=O)oc2ccc(O)cc32)CC1	-13	-2	3	2	10
CSc1nsc(/C=C/Nc2ccc(C)c(C)c2)c1C#N	-5	-1	33*	-7	23
CC(=O)N1CCc2c(sc(NC(=O)Cc3ccccc3)c2C(N)=O)C1	·	·	5	·	·
Cc1ccc(S(=O)(=O)N(C(=O)c2ccco2)c2cc3sc(=O)oc3c3ccccc23)cc1	20	11	2	37	1

Screening data as filed in PubChem BioAssay.
